Experimental findings from ChEMBL document CHEMBL1133748, “Synthesis and cytotoxic and antitumor activity of benzo[b]pyrano[3, 2-h]acridin-7-one analogues of acronycine” (J Med Chem, 2000) are described below.

In one assay the test system is L1210. Kind of assay: In vitro inhibition of L1210 cell proliferation. The format is functional, cell-based. Conditions: Mus musculus. Summed up: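 L1210 murine leukemia cells grown in RPMI 1640 with 10% fetal calf serum, 2 mM glutamine, penicillin/streptomycin, 10 mM HEPES pH 7.4. Exposed 48 h to nine serial drug dilutions in triplicate. Microculture tetrazolium assay read-out. IC50 = concentration halving optical density versus untreated controls; mean of at least 2 separate experiments.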

The test system of assay [1] is Mus musculus. The assay can be described thus: Optimal therapeutic effect without toxicity in mice inoculated ip with P388 cells on day 0 with 12.5 mg/kg ip of compound on day 1. The format is functional. Conditions: route intraperitoneal.
Assay [2] relates to Mus musculus. Kind of assay: Optimal therapeutic effect without toxicity in mice inoculated ip with P388 cells on day 0 with 12.5 mg/kg iv of compound on day 1. The format is functional.
Assay [3] has as its system Mus musculus. Kind of assay: Optimal therapeutic effect without toxicity in mice inoculated ip with C38 cells on day 0 with 3.12 mg/kg iv of compound measured on day 31. The format is functional, MC-38.
For assay [4], the system named is Mus musculus. Kind of assay: Optimal therapeutic effect without toxicity in mice inoculated ip with C38 cells on day 0 with 6.25 mg/kg iv of compound measured on day 31. Type of assay: functional, MC-38.
Assay [5] relates to Mus musculus. The assay can be described thus: Optimal therapeutic effect without toxicity in mice inoculated ip with P388 cells on day 0 with 12.5 mg/kg iv of compound on day 1.
For assay [6], the system named is Mus musculus. The assay can be described thus: Optimal therapeutic effect without toxicity in mice inoculated ip with P388 cells on day 0 with 200 mg/kg ip of compound on day 1. Type of assay: functional. The settings on record: route intraperitoneal.

pIC50: −log10 of the molar value. Values joined by “and” are separate entries in the source; they are usually repeats but may differ in a detail not shown here. Equal entries are not always repeated.

One may read the pIC50 as the IC50 on a negative log10 scale, so that one unit is a factor of ten. In the assay on L1210, `COc1cc2c(c3c1c(=O)c1cc4ccccc4cc1n3C)[C@@H](OC(=O)CC(C)C)[C@@H](OC(=O)CC(C)C)C(C)(C)O2` gave a pIC50 of 6.30.

Compound `COc1cc2c(c3c1c(=O)c1cc4ccccc4cc1n3C)[C@@H](OC(C)=O)[C@@H](OC(=O)CC(C)C)C(C)(C)O2` had a pIC50 with L1210 of 6.30.

`C=C1Oc2cc(OC)c3c(=O)c4cc5ccccc5cc4n(C)c3c2C1(C)C` had a pIC50 with L1210 of 4.85.

In turn, `CCC(=O)O[C@@H]1c2c(cc(OC)c3c(=O)c4cc5ccccc5cc4n(C)c23)OC(C)(C)[C@@H]1OC(=O)CC` had a pIC50 with L1210 of 6.05.

`COc1cc2c(c3c1c(=O)c1cc4ccccc4cc1n3C)[C@@H](O)[C@@H](OC(=O)c1ccccc1)C(C)(C)O2` had a pIC50 with L1210 of 5.77.

`Oc1cc(O)c2c(O)c3cc4ccccc4cc3nc2c1`: the pIC50 in the assay with L1210 is 5.22.

In the assay on L1210, `C=C1Oc2cc(O)c3c(O)c4cc5ccccc5cc4nc3c2C1(C)C` had a pIC50 of 5.49.

Turning to `CC1(C)C=Cc2c(cc(O)c3c(O)c4cc5ccccc5cc4nc23)O1`, the pIC50 with L1210 is 4.99.

In the assay on L1210, `COc1c2c(cc3c1c(=O)c1cc4ccccc4cc1n3C)OC(C)(C)C=C2` gave a pIC50 of 5.31.

In the assay with L1210, `Cn1c2cc3ccccc3cc2c(=O)c2c(O)cc3c(c21)C=CC(C)(C)O3` had a pIC50 of 4.75.

With `C=C1Oc2cc3c(c(OC)c2C1(C)C)c(=O)c1cc2ccccc2cc1n3C`, the negative logarithm of the IC50 (pIC50) in the assay on L1210 is 5.07.

Take `C=C1Oc2cc(O)c3c(=O)c4cc5ccccc5cc4n(C)c3c2C1(C)C`: the pIC50 with L1210 is 5.05.

As to `COc1cc2c(c3c1c(=O)c1cc4ccccc4cc1n3C)[C@H]1OC(=O)OC1C(C)(C)O2` (stereo partly drawn), the pIC50 in the assay on L1210 is 7.70. Further, the results for the “T/C (survival)” value in the assay with Mus musculus [1] and with Mus musculus [2] were 327% and 157%, respectively. Further, the “T/C (tumor vol)” value in the assay on Mus musculus [3] amounted to 18%.

With `COc1cc2c(c3c1c(=O)c1cc4ccccc4cc1n3C)[C@@H](O)[C@@H](OC(=O)CC(C)C)C(C)(C)O2`, in the assay on L1210, the pIC50 is 5.72.

The compound `COc1cc2c(c3c1c(=O)c1cc4ccccc4cc1n3C)[C@@H](OC(C)=O)[C@@H](OC(C)=O)C(C)(C)O2` showed a pIC50 in the assay with L1210 of 6.22. The “T/C (survival)” value in the assay with Mus musculus [1] (12.5 mg/kg) is 213% and 178%. Further, the “T/C (tumor vol)” value with Mus musculus [4] came to 4%.

Regarding `COc1cc2c(c3c1c(=O)c1cc4ccccc4cc1n3C)[C@@H](OC(C)=O)[C@@H](OC(=O)c1ccccc1)C(C)(C)O2`, in the assay on L1210, the pIC50 was 6.70.

`COc1cc2c(c3c1c(=O)c1cc4ccccc4cc1n3C)[C@@H](O)[C@@H](O)C(C)(C)O2`: in the assay with L1210, the pIC50 was 4.39.

`COc1cc2c(c3c1c(=O)c1ccccc1n3C)[C@@H](OC(C)=O)[C@@H](OC(C)=O)C(C)(C)O2` (racemic): the pIC50 with L1210 is 5.47. Also, the figures for the “T/C (survival)” value in the assay on Mus musculus [1] and in the assay with Mus musculus [5] were 224% and 202%, respectively.

As for `COc1cc2c(c3c1c(=O)c1ccccc1n3C)C=CC(C)(C)O2` [ACRONINE], the pIC50 in the assay on L1210 is 4.70. Besides, the “T/C (survival)” value in the assay on Mus musculus [6] came to 125%.

Compound `COc1cc2c(c3c1c(=O)c1cc4ccccc4cc1n3C)C=CC(C)(C)O2` [BENZO[B]ACRONYCINE] had a pIC50 in the assay with L1210 of 5.72.
